Published values collected from several papers.
Protocols differ between the studies behind these lines. pIC50: −log10 of the molar value.
Cell line: PANC-1
Read-out: cell growth or viability

Compound | technique | time | endpoint | result
CC(=O)c1ccc(/N=N/c2cc(/C=C/C(=O)O)ccc2O)cc1 | MTT |  | pIC50 | < 4.30
Cc1ncsc1-c1ccc(CNC(=O)[C@@H]2C[C@@H](O)CN2C(=O)[C@@H](NC(=O)CCCCCCCCCCCC(=O)NCCCCC#Cc2cccc(-c3nn(-c4nc(C(=O)O)cs4)c(CC4CC4)c3Cc3ccc(S(N)(=O)=O)cc3)c2)C(C)(C)C)cc1 | CCK-8 | 72 h | GI50 | 16.1 µM
CCN(CC)CCCC(C)Nc1cnc(C(=O)Nc2cc(F)cc3cccnc23)cn1 (centres unmarked) | MTT |  | pIC50 | 5.14
O=C(O)/C=C/c1ccc(O)c(O)c1 | MTT |  | pIC50 | 5.39
COc1cc(Nc2nccc(-c3cnn4nc(OC)ccc34)n2)cc(C(F)(F)F)c1 | ATP luminescence |  | pIC50 | 6.12
COc1ccc(C(=O)O[C@@H]2CN3Cc4c(cc5c(c4OC)OCO5)[C@@]24C=C[C@H](OC)C[C@@H]34)cc1 | WST-1 |  | pIC50 | < 5.00
O=C(O)c1cc(O)c(O)c(O)c1 | MTT |  | pIC50 | 4.75
CC(C)C[C@H](NC(=O)[C@H](Cc1ccccc1)NC(=O)c1cnccn1)B(O)O | ATP luminescence |  | pIC50 | 8.00
COc1c2c(cc3c1OCO3)[C@]13C=C[C@H](OC)C[C@H]1N(C2)C[C@H]3OC(=O)c1cccc(C)c1 | WST-1 |  | pIC50 | < 5.00
COc1cccc2c1C(=O)c1c(O)c3c(c(O)c1C2=O)C[C@@](O)(C(=O)CO)C[C@@H]3O[C@H]1C[C@H](N)[C@H](O)[C@H](C)O1 | WST-1 | 72 h | pIC50 | 6.28
CNc1ncc2cc(-c3ccc(-c4cccc(C)n4)cc3Cl)c(=O)n(C[C@H]3OC[C@H](N)CO3)c2n1 | MTT | 24 h | pIC50 | 4.63
COc1cccc(C(=O)O[C@@H]2CN3Cc4c(cc5c(c4OC)OCO5)[C@@]24C=C[C@H](OC)C[C@@H]34)c1 | WST-1 |  | pIC50 | 5.06
CC(=O)c1ccc(N=Nc2c(C(=O)O)cc(O)c(O)c2O)cc1 | MTT |  | pIC50 | 4.90
Cc1ccc2[nH]c(=O)c3cc(C(=O)NCCCN(C)Cc4ccccc4)sc3c2c1 | MTT | 24 h | pIC50 | 4.77
